Reference: ChEMBL document CHEMBL3124843, “Synthesis, cytostatic, antimicrobial, and anti-HCV activity of 6-substituted 7-(het)aryl-7-deazapurine ribonucleosides” (J Med Chem, 2014)
pEC50, pIC50: −log10 of the molar value. Active and inactive are the calls of the source. The rule behind the calls is not given here.

Tests used:
Candida parapsilosis = assay: Antifungal activity against Candida parapsilosis after 48 hrs; assay type: functional, organism-based
CCRF-CEM [1] = assay: Cytostatic activity against human CCRF-CEM cells after 72 hrs by MTT assay; assay type: functional, cell-based
Outline: (§1)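 IC50 is the concentration that cuts cell growth by 50%, read by quantitative metabolic MTT staining after a 3-day treatment. The resistant sublines were made by raising the concentration of the cytotoxic drug step by step. CEM-DNR-bulk (daunorubicin-selected) stably overexpresses mrp-1. K562-TAX (paclitaxel-selected) expresses only mdr-1. HCT116p53−/− carries null p53 alleles. BJ and MRC-5 are nonmalignant fibroblasts.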

HCT-116 [2] = assay: Cytostatic activity against human HCT116 cells after 72 hrs by MTT assay; assay type: functional, cell-based; details: HCT-116, 72 h; outline: as §1
Candida tropicalis = assay: Antifungal activity against Candida tropicalis after 48 hrs; assay type: functional, organism-based
Pseudomonas aeruginosa [3] = assay: Antibacterial activity against Pseudomonas aeruginosa CCM 3955 after 24 hrs; assay type: functional, organism-based
MRC5 = assay: Cytostatic activity against human MRC5 cells after 72 hrs by MTT assay; assay type: ADME, cell-based; details: MRC5, 72 h; outline: as §1
CCRF-CEM [4] = assay: Inhibition of RNA synthesis in human CCRF-CEM cells assessed as BrU-positive cells at IC50 after 24 hrs by propidium iodide staining-based flow cytometric analysis (reference value: 43.3%); assay type: functional; design: scale not given: the % may be the effect or the level left
HCT-116 [5] = assay: Cytostatic activity against p53-deficient human HCT116 cells after 72 hrs by MTT assay; assay type: functional, cell-based; details: HCT-116, 72 h; outline: as §1
[6] = Cytotoxicity against human HuH7 cells infected with Hepatitis C virus subtype 2a; assay type: cell-based, Huh-7
[7] = tested on: Staphylococcus haemolyticus; assay: Antibacterial activity against methicillin-resistant Staphylococcus haemolyticus A/16568 after 24 hrs; assay type: functional, organism-based
K562 [8] = assay: Cytostatic activity against paclitaxel-resistant human K562 cells after 72 hrs by MTT assay; assay type: functional, cell-based; details: K562, 72 h; outline: as §1
K562 [9] = assay: Cytostatic activity against human K562 cells after 72 hrs by MTT assay; assay type: functional, cell-based; details: K562, 72 h; outline: as §1
Staphylococcus aureus [10] = assay: Antibacterial activity against methicillin-resistant Staphylococcus aureus MRSA 4591 after 24 hrs; assay type: functional, organism-based
HL-60 = assay: Antiproliferative activity against human HL60 cells after 72 hrs by XTT assay; assay type: functional, cell-based; details: HL-60, 72 h
Outline: (§2)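 Antiproliferative test on HL-60 promyelocytic leukemia and HeLa S3 cervical carcinoma cells growing in liquid suspension.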

Pichia kudriavzevii = assay: Antifungal activity against Candida crusei after 48 hrs; assay type: functional, organism-based
CCRF-CEM [11] = assay: Mitotic arrest in human CCRF-CEM cells assessed as pH3Ser10-positive cells at IC50 after 24 hrs by propidium iodide staining-based flow cytometric analysis (reference value: 1.4%); assay type: functional
Hepatitis C virus [12] = assay: Antiviral activity against Hepatitis C virus subtype 2a infected in human HuH7 cells; assay type: functional, organism-based, Hepacivirus hominis; details: genotype 2a, Huh-7
Pseudomonas aeruginosa [13] = assay: Antibacterial activity against multi-resistant Pseudomonas aeruginosa A/16575 after 24 hrs; assay type: functional, organism-based
HepG2 = assay: Antiproliferative activity against human HepG2 cells after 72 hrs by XTT assay; assay type: functional, cell-based; details: HepG2, 72 h
Hepatitis C virus [14] = assay: Antiviral activity against Hepatitis C virus subtype 1b infected in human HuH7 cells; assay type: functional, organism-based, Hepacivirus hominis; details: genotype 1b, Huh-7
Escherichia coli [15] = assay: Antibacterial activity against Escherichia coli CCM 3954 after 24 hrs; assay type: functional, organism-based
CCRF-CEM [16] = assay: Cell cycle arrest in human CCRF-CEM cells assessed as accumulation at G1 phase at IC50 after 24 hrs by propidium iodide staining-based flow cytometric analysis (reference value: 41%); assay type: functional
Staphylococcus aureus [17] = assay: Antibacterial activity against Staphylococcus aureus CCM 3953 after 24 hrs; assay type: functional, organism-based
Enterococcus faecalis = assay: Antibacterial activity against Enterococcus faecalis CCM 4224 after 24 hrs; assay type: functional, organism-based
[18] = Cytostatic activity against human CEM-DNR-bulk cells after 72 hrs by MTT assay; assay type: functional, cell-based; outline: as §1
[19] = Cytotoxicity against human HuH7 cells infected with Hepatitis C virus subtype 1b; assay type: cell-based, Huh-7
[20] = Antiproliferative activity against human HeLaS3 cells after 72 hrs by XTT assay; assay type: functional, cell-based; details: HeLa S3, 72 h; outline: as §2
Escherichia coli [21] = assay: Antibacterial activity against multi-resistant Escherichia coli C/16702 after 24 hrs; assay type: functional, organism-based
BJ = assay: Cytostatic activity against human BJ cells after 72 hrs by MTT assay; assay type: ADME, cell-based; outline: as §1
A549 = assay: Cytostatic activity against human A549 cells after 72 hrs by MTT assay; assay type: functional, cell-based; details: A549, 72 h; outline: as §1
Candida albicans = assay: Antifungal activity against Candida albicans after 48 hrs; assay type: functional, organism-based
CCRF-CEM [22] = assay: Cell cycle arrest in human CCRF-CEM cells assessed as accumulation at G2/M phase at IC50 after 24 hrs by propidium iodide staining-based flow cytometric analysis (reference value: 14.2%); assay type: functional
CCRF-CEM [23] = assay: Cell cycle arrest in human CCRF-CEM cells assessed as accumulation at sub-G1 phase at IC50 after 24 hrs by propidium iodide staining-based flow cytometric analysis (reference value: 9.6%); assay type: functional
CCRF-CEM [24] = assay: Inhibition of DNA synthesis in human CCRF-CEM cells assessed as BrdU-positive cells at IC50 after 24 hrs by propidium iodide staining-based flow cytometric analysis (reference value: 50.1%); assay type: functional; design: scale not given: the % may be the effect or the level left
CCRF-CEM [25] = assay: Cell cycle arrest in human CCRF-CEM cells assessed as accumulation at S phase at IC50 after 24 hrs by propidium iodide staining-based flow cytometric analysis (reference value: 44.8%); assay type: functional

Row | SMILES | Activity (Candida parapsilosis) | pIC50 (CCRF-CEM [1]) | pIC50 (HCT-116 [2]) | Activity (Candida tropicalis) | Activity (Pseudomonas aeruginosa [3]) | pIC50 (MRC5) | Activity (CCRF-CEM [4]) [%] | CC50 [6] [nM] | Activity [7] | pIC50 (K562 [8]) | pIC50 (K562 [9]) | Activity (Staphylococcus aureus [10]) | Activity (Pichia kudriavzevii) | Activity (CCRF-CEM [11]) [%] | pEC50 (Hepatitis C virus [12]) | Activity (Pseudomonas aeruginosa [13]) | pEC50 (Hepatitis C virus [14]) | Activity (Escherichia coli [15]) | Activity (Staphylococcus aureus [17]) | Activity (Enterococcus faecalis) | other results
1 | CN(C)c1ncnc2c1c(-c1ccco1)cn2[C@@H]1O[C@H](CO)[C@@H](O)[C@H]1O | inactive | 5.54 | 6.60 | inactive | inactive | < 4.00 | 0.4 | > 44000 | inactive | 5.89 | 6.82 | inactive | inactive | 1.5 | 5.87 | inactive | 5.83 | inactive | inactive | inactive | pIC50 (HCT-116 [5]): 6.49; pIC50 (HL-60): 6.66; pIC50 (HepG2): < 4.82; Activity (CCRF-CEM [16]): 31%; pIC50 [18]: 5.50; CC50 [19]: > 44000 nM; pIC50 [20]: 5.92; Activity (Escherichia coli [21]): inactive; pIC50 (BJ): < 4.00; pIC50 (A549): 5.34; Activity (Candida albicans): inactive
2 | COc1ncnc2c1c(-c1cccs1)cn2[C@@H]1O[C@H](CO)[C@@H](O)[C@H]1O | inactive | 7.05 | 7.10 | inactive | inactive | 4.36 | 0.1 | > 44000 | inactive | 5.21 | 7.15 | inactive | inactive | 1.1 | < 4.36 | inactive | 5.97 | inactive | inactive | inactive | pIC50 (HCT-116 [5]): 6.36; pIC50 (HL-60): 7.10; pIC50 (HepG2): 4.86; Activity (CCRF-CEM [22]): 9.8%; pIC50 [18]: 4.92; Activity (CCRF-CEM [23]): 7.5%; CC50 [19]: > 44000 nM; pIC50 [20]: 5.75; Activity (Escherichia coli [21]): inactive; pIC50 (BJ): 4.20; pIC50 (A549): 5.31; Activity (Candida albicans): inactive
3 | Nc1ncnc2c1c(-c1cccs1)cn2[C@@H]1O[C@H](CO)[C@@H](O)[C@H]1O | inactive | 7.70 | 8.00 | inactive | inactive | 4.40 | 15.2 | > 44000 | inactive | 7.70 | 7.52 | inactive | inactive | 1.4 | < 4.36 | inactive | < 4.36 | inactive | inactive | inactive | Activity (CCRF-CEM [24]): 52.4%; Activity (CCRF-CEM [25]): 39.2%; Activity (CCRF-CEM [16]): 50.6%; Activity (CCRF-CEM [22]): 10.1%; pIC50 [18]: 6.77; Activity (CCRF-CEM [23]): 18.6%; CC50 [19]: > 44000 nM; pIC50 [20]: 7.70; Activity (Escherichia coli [21]): inactive; pIC50 (BJ): 4.18; pIC50 (A549): 7.40; Activity (Candida albicans): inactive
4 | CN(C)c1ncnc2c1c(-c1ccsc1)cn2[C@@H]1O[C@H](CO)[C@@H](O)[C@H]1O | inactive | 5.46 | < 4.70 | inactive | inactive | < 4.00 | 0.7 | > 44000 | inactive | < 4.70 | 6.28 | inactive | inactive | 0.7 | < 4.36 | inactive | 4.42 | inactive | inactive | inactive | pIC50 (HCT-116 [5]): < 4.70; pIC50 (HL-60): 5.72; pIC50 (HepG2): < 4.70; pIC50 [18]: < 4.70; Activity (CCRF-CEM [23]): 6.8%; CC50 [19]: > 44000 nM; pIC50 [20]: < 4.82; Activity (Escherichia coli [21]): inactive; pIC50 (BJ): < 4.00; pIC50 (A549): < 4.70; Activity (Candida albicans): inactive
5 | CSc1ncnc2c1c(-c1ccco1)cn2[C@@H]1O[C@H](CO)[C@@H](O)[C@H]1O | inactive | 7.30 | 7.70 | inactive | inactive | 4.13 | 5 | > 44000 | inactive | 6.68 | 7.40 | inactive | inactive | 0.7 | 7.30 | inactive | 7.15 | inactive | inactive | inactive | pIC50 (HCT-116 [5]): 8.00; pIC50 (HL-60): 6.92; pIC50 (HepG2): 6.66; pIC50 [18]: 6.64; Activity (CCRF-CEM [23]): 7.9%; CC50 [19]: 38600 nM; pIC50 [20]: 6.27; Activity (Escherichia coli [21]): inactive; pIC50 (BJ): 6.59; pIC50 (A549): 7.30; Activity (Candida albicans): inactive
